pKi: −log10 of the molar value.
Organism: Homo sapiens
Test: Selectivity for factor 7a versus trypsin
In short: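 Apparent Ki (Morrison tight-binding fit) from two chromogenic assays, both at room temperature with substrate at Km and A405 monitored over time. FVIIa: 7 nM factor VII with 11 nM recombinant soluble human tissue factor in Tris pH 7.4, NaCl, 5.0 mM CaCl2, 1.5 mM EDTA, Tween 20, 10% DMSO; CH3SO2-D-CHA-But-Arg-pNA 500 µM. Trypsin: 10 nM, same buffer without CaCl2; Tosyl-Gly-Pro-Lys-pNA 25 µM.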

SMILES	Selectivity ratio
N=C(N)c1ccc2[nH]c(-c3cc(C(CC(=O)O)C(=O)O)cc(-c4cc(Cl)cc(Cl)c4Cl)c3O)nc2c1 (stereo unspecified)	39
N=C(N)c1ccc2[nH]c(-c3cc(C(CC(=O)O)C(=O)O)cc(-c4cccc(OC(F)F)c4)c3O)nc2c1 (stereo unspecified)	51
N=C(N)c1ccc2[nH]c(-c3cc(C(CC(=O)O)C(=O)O)cc(-c4cccc(O)c4)c3O)nc2c1 (stereo unspecified)	99
N=C(N)c1ccc2[nH]c(-c3cc(C(CC(=O)O)C(=O)O)cc(-c4cc(Cl)cc(Cl)c4)c3O)nc2c1 (stereo unspecified)	98
N=C(N)c1ccc2[nH]c(-c3cc(C(CC(=O)O)C(=O)O)cc(-c4cc(Cl)ccc4Cl)c3O)nc2c1 (stereo unspecified)	35
Cc1ccccc1-c1cc(C(CC(=O)O)C(=O)O)cc(-c2nc3cc(C(=N)N)ccc3[nH]2)c1O (stereo unspecified)	16
Cc1ccc(-c2cc(C(CC(=O)O)C(=O)O)cc(-c3nc4cc(C(=N)N)ccc4[nH]3)c2O)cc1 (stereo unspecified)	8
CC(C)c1cccc(-c2cc(C(CC(=O)O)C(=O)O)cc(-c3nc4cc(C(=N)N)ccc4[nH]3)c2O)c1 (stereo unspecified)	40
N=C(N)c1ccc2[nH]c(-c3cc(C(CC(=O)O)C(=O)O)cc(-c4cc(F)ccc4O)c3O)nc2c1 (stereo unspecified)	4400
Cc1cccc(-c2cc(C(CC(=O)O)C(=O)O)cc(-c3nc4cc(C(=N)N)ccc4[nH]3)c2O)c1 (stereo unspecified)	108
N=C(N)c1ccc2[nH]c(-c3cc(C(CC(=O)O)C(=O)O)cc(-c4cccc(Cl)c4Cl)c3O)nc2c1 (stereo unspecified)	44
CC(C)(C)c1ccc(-c2cc(C(CC(=O)O)C(=O)O)cc(-c3nc4cc(C(=N)N)ccc4[nH]3)c2O)cc1 (stereo unspecified)	1
N=C(N)c1ccc2[nH]c(-c3cc(C(CC(=O)O)C(=O)O)cc(-c4ccc(F)c(Cl)c4)c3O)nc2c1 (stereo unspecified)	34
N=C(N)c1ccc2[nH]c(-c3cc(C(CC(=O)O)C(=O)O)cc(-c4ccc(O)cc4)c3O)nc2c1 (stereo unspecified)	10
N=C(N)c1ccc2[nH]c(-c3cc(C(CC(=O)O)C(=O)O)cc(-c4ccccc4[N+](=O)[O-])c3O)nc2c1 (stereo unspecified)	25
CC(=O)Nc1cccc(-c2cc(C(CC(=O)O)C(=O)O)cc(-c3nc4cc(C(=N)N)ccc4[nH]3)c2O)c1 (stereo unspecified)	118
N=C(N)c1ccc2[nH]c(-c3cc(C(CC(=O)O)C(=O)O)cc(-c4ccccc4N)c3O)nc2c1 (stereo unspecified)	41
N=C(N)c1ccc2[nH]c(-c3cc(C(CC(=O)O)C(=O)O)cc(-c4cccc([N+](=O)[O-])c4)c3O)nc2c1 (stereo unspecified)	268
COc1ccc(C#N)cc1-c1cc(C(CC(=O)O)C(=O)O)cc(-c2nc3cc(C(=N)N)ccc3[nH]2)c1O (stereo unspecified)	54
N=C(N)c1ccc2[nH]c(-c3cc(C(CC(=O)O)C(=O)O)cc(-c4cccnc4)c3O)nc2c1 (stereo unspecified)	31
N=C(N)c1ccc2[nH]c(-c3cc(C(CC(=O)O)C(=O)O)ccc3O)nc2c1 (stereo unspecified)	1
COc1ccc(-c2cc(C(CC(=O)O)C(=O)O)cc(-c3nc4cc(C(=N)N)ccc4[nH]3)c2O)cc1 (stereo unspecified)	1
N=C(N)c1ccc2[nH]c(-c3cc(C(CC(=O)O)C(=O)O)cc(-c4cccc(CN)c4)c3O)nc2c1 (stereo unspecified)	18
N=C(N)c1ccc2[nH]c(-c3cc(C(CC(=O)O)C(=O)O)cc(-c4cc(F)cc(F)c4)c3O)nc2c1 (stereo unspecified)	115
N=C(N)c1ccc2[nH]c(-c3cc(C(CC(=O)O)C(=O)O)cc(-c4ccc(Cl)cc4)c3O)nc2c1 (stereo unspecified)	2
N=C(N)c1ccc2[nH]c(-c3cc(C(CC(=O)O)C(=O)O)cc(-c4ccccc4CO)c3O)nc2c1 (stereo unspecified)	16
COc1ccc(F)cc1-c1cc(C(CC(=O)O)C(=O)O)cc(-c2nc3cc(C(=N)N)ccc3[nH]2)c1O (stereo unspecified)	52
N=C(N)c1ccc2[nH]c(-c3cc(C(CC(=O)O)C(=O)O)cc(-c4cccc(CO)c4)c3O)nc2c1 (stereo unspecified)	216
N#Cc1cccc(-c2cc(C(CC(=O)O)C(=O)O)cc(-c3nc4cc(C(=N)N)ccc4[nH]3)c2O)c1 (stereo unspecified)	71

Continued, values first:

Selectivity ratio	SMILES
1080	Cc1cc(C)cc(-c2cc(C(CC(=O)O)C(=O)O)cc(-c3nc4cc(C(=N)N)ccc4[nH]3)c2O)c1 (stereo unspecified)
2960	N#Cc1ccc(O)c(-c2cc(C(CC(=O)O)C(=O)O)cc(-c3nc4cc(C(=N)N)ccc4[nH]3)c2O)c1 (stereo unspecified)
197	CC(=O)c1cccc(-c2cc(C(CC(=O)O)C(=O)O)cc(-c3nc4cc(C(=N)N)ccc4[nH]3)c2O)c1 (stereo unspecified)
192	N=C(N)c1ccc2[nH]c(-c3cc(C(CC(=O)O)C(=O)O)cc(-c4c(O)cc(Cl)cc4Cl)c3O)nc2c1 (stereo unspecified)
1790	N=C(N)c1ccc2[nH]c(-c3cc(C(CC(=O)O)C(=O)O)cc(-c4cc(N)ccc4O)c3O)nc2c1 (stereo unspecified)
59	N=C(N)c1ccc2[nH]c(-c3cc(C(CC(=O)O)C(=O)O)cc(-c4cccc(Cl)c4)c3O)nc2c1 (stereo unspecified)
91	N=C(N)c1ccc2[nH]c(-c3cc(C(CC(=O)O)C(=O)O)cc(-c4ccccc4)c3O)nc2c1 (stereo unspecified)
2500	N=C(N)c1ccc2[nH]c(-c3cc(C(CC(=O)O)C(=O)O)cc(-c4cc(Cl)ccc4O)c3O)nc2c1 (stereo unspecified)
1080	N=C(N)c1ccc2[nH]c(-c3cc(C(CC(=O)O)C(=O)O)cc(-c4ccccc4O)c3O)nc2c1 (stereo unspecified)
398	N=C(N)c1ccc2[nH]c(-c3cc(C(CC(=O)O)C(=O)O)cc(-c4cc(Cl)cc(Br)c4O)c3O)nc2c1 (stereo unspecified)
250	N=C(N)c1ccc2[nH]c(-c3cc(C(CC(=O)O)C(=O)O)cc(-c4cccc(N)c4)c3O)nc2c1 (stereo unspecified)
102	Cc1cccc(NC(=O)Cc2cc(C(CC(=O)O)C(=O)O)cc(-c3nc4cc(C(=N)N)ccc4[nH]3)c2O)c1 (stereo unspecified)
8500	N=C(N)c1ccc2[nH]c(-c3cc(C(CC(=O)O)C(=O)O)cc(-c4cc([N+](=O)[O-])ccc4O)c3O)nc2c1 (stereo unspecified)
103	N=C(N)c1ccc2[nH]c(-c3cc(C(CC(=O)O)C(=O)O)cc(-c4ccccc4CS)c3O)nc2c1 (stereo unspecified)
421	N=C(N)c1ccc2[nH]c(-c3cc(C(CC(=O)O)C(=O)O)cc(-c4cc(Cl)cc(Cl)c4O)c3O)nc2c1 (stereo unspecified)

What follows are molecules tested against T1, Coagulation factor VII (Homo sapiens, UniProt P08709) (assay: Binding affinity to factor 7a).
T1 sequence (P08709 whole entry): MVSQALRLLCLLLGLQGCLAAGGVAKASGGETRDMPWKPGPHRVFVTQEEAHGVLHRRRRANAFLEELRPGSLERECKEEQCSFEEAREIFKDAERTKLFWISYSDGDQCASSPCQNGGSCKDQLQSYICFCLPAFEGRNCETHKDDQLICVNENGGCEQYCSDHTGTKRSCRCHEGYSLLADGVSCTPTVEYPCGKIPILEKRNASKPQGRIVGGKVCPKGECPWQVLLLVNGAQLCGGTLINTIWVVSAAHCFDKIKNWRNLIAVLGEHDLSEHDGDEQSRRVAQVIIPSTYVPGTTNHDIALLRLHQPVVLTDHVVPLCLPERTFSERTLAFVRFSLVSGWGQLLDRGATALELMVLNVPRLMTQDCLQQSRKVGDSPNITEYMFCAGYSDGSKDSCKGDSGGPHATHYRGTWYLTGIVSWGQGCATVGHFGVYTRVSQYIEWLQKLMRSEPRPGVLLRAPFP

SMILES	pKi
N=C(N)c1ccc2nc(-c3cc(C(CC(=O)O)C(=O)O)cc(-c4ccc(F)c(Cl)c4)c3O)[nH]c2c1 (stereo unspecified)	6.89
N=C(N)c1ccc2[nH]c(-c3cc(C(CC(=O)O)C(=O)O)cc(-c4cc(Cl)cc(Cl)c4Cl)c3O)nc2c1 (stereo unspecified)	6.68
N=C(N)c1ccc2[nH]c(-c3cc(C(CC(=O)O)C(=O)O)cc(-c4cccc(OC(F)F)c4)c3O)nc2c1 (stereo unspecified)	6.92
N=C(N)c1ccc2[nH]c(-c3cc(C(CC(=O)O)C(=O)O)cc(-c4cccc(O)c4)c3O)nc2c1 (stereo unspecified)	7.06
N=C(N)c1ccc2[nH]c(-c3cc(C(CC(=O)O)C(=O)O)cc(-c4cc(Cl)ccc4Cl)c3O)nc2c1 (stereo unspecified)	6.60
Cc1ccccc1-c1cc(C(CC(=O)O)C(=O)O)cc(-c2nc3cc(C(=N)N)ccc3[nH]2)c1O (stereo unspecified)	6.30
Cc1ccc(-c2cc(C(CC(=O)O)C(=O)O)cc(-c3nc4ccc(C(=N)N)cc4[nH]3)c2O)cc1 (stereo unspecified)	6.38
N=C(N)c1ccc2nc(-c3cc(C(CC(=O)O)C(=O)O)cc(-c4ccccc4N)c3O)[nH]c2c1 (stereo unspecified)	6.38
N=C(N)c1ccc2nc(-c3cc(C(CC(=O)O)C(=O)O)cc(-c4ccc(Cl)cc4)c3O)[nH]c2c1 (stereo unspecified)	6.36
CC(C)(C)c1ccc(-c2cc(C(CC(=O)O)C(=O)O)cc(-c3nc4cc(C(=N)N)ccc4[nH]3)c2O)cc1 (stereo unspecified)	4.80
N=C(N)c1ccc2[nH]c(-c3cc(C(CC(=O)O)C(=O)O)cc(-c4ccc(O)cc4)c3O)nc2c1 (stereo unspecified)	6.06
CC(=O)Nc1cccc(-c2cc(C(CC(=O)O)C(=O)O)cc(-c3nc4ccc(C(=N)N)cc4[nH]3)c2O)c1 (stereo unspecified)	6.96
COc1ccc(C#N)cc1-c1cc(C(CC(=O)O)C(=O)O)cc(-c2nc3cc(C(=N)N)ccc3[nH]2)c1O (stereo unspecified)	6.55
N=C(N)c1ccc2[nH]c(-c3cc(C(CC(=O)O)C(=O)O)cc(-c4cccnc4)c3O)nc2c1 (stereo unspecified)	6.26
N=C(N)c1ccc2[nH]c(-c3cc(C(CC(=O)O)C(=O)O)ccc3O)nc2c1 (stereo unspecified)	5.19
COc1ccc(-c2cc(C(CC(=O)O)C(=O)O)cc(-c3nc4cc(C(=N)N)ccc4[nH]3)c2O)cc1 (stereo unspecified)	5.65
N=C(N)c1ccc2[nH]c(-c3cc(C(CC(=O)O)C(=O)O)cc(-c4cccc(CN)c4)c3O)nc2c1 (stereo unspecified)	6.11
N=C(N)c1ccc2[nH]c(-c3cc(C(CC(=O)O)C(=O)O)cc(-c4ccccc4CO)c3O)nc2c1 (stereo unspecified)	6.14
N=C(N)c1ccc2nc(-c3cc(C(CC(=O)O)C(=O)O)cc(-c4cccc(Cl)c4Cl)c3O)[nH]c2c1 (stereo unspecified)	6.57
COc1ccc(F)cc1-c1cc(C(CC(=O)O)C(=O)O)cc(-c2nc3cc(C(=N)N)ccc3[nH]2)c1O (stereo unspecified)	6.48
N#Cc1cccc(-c2cc(C(CC(=O)O)C(=O)O)cc(-c3nc4cc(C(=N)N)ccc4[nH]3)c2O)c1 (stereo unspecified)	7.11

Now from value to molecule:

pKi	SMILES
7.54	Cc1cc(C)cc(-c2cc(C(CC(=O)O)C(=O)O)cc(-c3nc4cc(C(=N)N)ccc4[nH]3)c2O)c1 (stereo unspecified)
7.92	N#Cc1ccc(O)c(-c2cc(C(CC(=O)O)C(=O)O)cc(-c3nc4cc(C(=N)N)ccc4[nH]3)c2O)c1 (stereo unspecified)
7.68	N=C(N)c1ccc2nc(-c3cc(C(CC(=O)O)C(=O)O)cc(-c4cccc(CO)c4)c3O)[nH]c2c1 (stereo unspecified)
7.48	CC(=O)c1cccc(-c2cc(C(CC(=O)O)C(=O)O)cc(-c3nc4cc(C(=N)N)ccc4[nH]3)c2O)c1 (stereo unspecified)
7.60	N=C(N)c1ccc2[nH]c(-c3cc(C(CC(=O)O)C(=O)O)cc(-c4c(O)cc(Cl)cc4Cl)c3O)nc2c1 (stereo unspecified)
8.00	N=C(N)c1ccc2[nH]c(-c3cc(C(CC(=O)O)C(=O)O)cc(-c4cc(N)ccc4O)c3O)nc2c1 (stereo unspecified)
7.66	N=C(N)c1ccc2nc(-c3cc(C(CC(=O)O)C(=O)O)cc(-c4ccccc4[N+](=O)[O-])c3O)[nH]c2c1 (stereo unspecified)
7.18	N=C(N)c1ccc2[nH]c(-c3cc(C(CC(=O)O)C(=O)O)cc(-c4cccc(Cl)c4)c3O)nc2c1 (stereo unspecified)
7.13	N=C(N)c1ccc2[nH]c(-c3cc(C(CC(=O)O)C(=O)O)cc(-c4ccccc4)c3O)nc2c1 (stereo unspecified)
8.27	N=C(N)c1ccc2[nH]c(-c3cc(C(CC(=O)O)C(=O)O)cc(-c4cc(Cl)ccc4O)c3O)nc2c1 (stereo unspecified)
7.57	N=C(N)c1ccc2nc(-c3cc(C(CC(=O)O)C(=O)O)cc(-c4cc(Cl)cc(Cl)c4)c3O)[nH]c2c1 (stereo unspecified)
7.89	N=C(N)c1ccc2[nH]c(-c3cc(C(CC(=O)O)C(=O)O)cc(-c4ccccc4O)c3O)nc2c1 (stereo unspecified)
7.12	CC(C)c1cccc(-c2cc(C(CC(=O)O)C(=O)O)cc(-c3nc4ccc(C(=N)N)cc4[nH]3)c2O)c1 (stereo unspecified)
8.05	N=C(N)c1ccc2[nH]c(-c3cc(C(CC(=O)O)C(=O)O)cc(-c4cc(Cl)cc(Br)c4O)c3O)nc2c1 (stereo unspecified)
7.44	N=C(N)c1ccc2[nH]c(-c3cc(C(CC(=O)O)C(=O)O)cc(-c4cccc(N)c4)c3O)nc2c1 (stereo unspecified)
7.17	N=C(N)c1ccc2nc(-c3cc(C(CC(=O)O)C(=O)O)cc(-c4cc(F)cc(F)c4)c3O)[nH]c2c1 (stereo unspecified)
7.27	Cc1cccc(NC(=O)Cc2cc(C(CC(=O)O)C(=O)O)cc(-c3nc4cc(C(=N)N)ccc4[nH]3)c2O)c1 (stereo unspecified)
8.22	N=C(N)c1ccc2[nH]c(-c3cc(C(CC(=O)O)C(=O)O)cc(-c4cc([N+](=O)[O-])ccc4O)c3O)nc2c1 (stereo unspecified)
7.42	Cc1cccc(-c2cc(C(CC(=O)O)C(=O)O)cc(-c3nc4ccc(C(=N)N)cc4[nH]3)c2O)c1 (stereo unspecified)
7.19	N=C(N)c1ccc2[nH]c(-c3cc(C(CC(=O)O)C(=O)O)cc(-c4ccccc4CS)c3O)nc2c1 (stereo unspecified)
7.85	N=C(N)c1ccc2[nH]c(-c3cc(C(CC(=O)O)C(=O)O)cc(-c4cc(Cl)cc(Cl)c4O)c3O)nc2c1 (stereo unspecified)
